# Test results: ChEMBL document CHEMBL1136016, “Synthesis, biological activity, and molecular modeling investigation of new pyrazolo[4,3-e]-1,2,4-triazolo[1,5-c]pyrimidine derivatives as human A(3) adenosine receptor antagonists” (J Med Chem, 2002)
# How the values were obtained:
# Adenosine receptor A2a [1] = molecular target: T1, Adenosine receptor A2a (Homo sapiens, UniProt P29274); experiment: Displacement of [3H]SCH-58261 from human Adenosine A2A receptor expressed in HEK293 cells; range 140-186; type: cell-based
# Adenosine receptor A3 [2] = molecular target: T2, Adenosine receptor A3 (Homo sapiens, UniProt P0DMS8); experiment: Inhibition of IB-MECA agonist-mediated cAMP production in CHO cell membranes expressing human Adenosine A3 receptor; range 5.5-10.9; type: functional, cell-based
# T2 sequence (P0DMS8 whole entry): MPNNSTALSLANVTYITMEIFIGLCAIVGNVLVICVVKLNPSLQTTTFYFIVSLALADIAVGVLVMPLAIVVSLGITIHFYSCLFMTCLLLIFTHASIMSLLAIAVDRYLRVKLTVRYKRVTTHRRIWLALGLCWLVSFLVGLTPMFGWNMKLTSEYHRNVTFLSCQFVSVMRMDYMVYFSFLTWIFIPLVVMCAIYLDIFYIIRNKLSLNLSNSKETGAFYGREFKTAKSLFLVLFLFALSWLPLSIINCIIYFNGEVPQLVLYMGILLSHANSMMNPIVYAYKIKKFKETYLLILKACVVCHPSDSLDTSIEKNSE
# In short: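 Human A3-CHO membranes (in 50 mM Tris HCl, 10 mM MgCl2, 1 mM EDTA, pH 7.4) were preincubated for 10 min at 37 °C with 5 µM GTP, 0.5 mM Ro 20-1724 and 2.0 IU/mL adenosine deaminase. IB-MECA (100 nM) or antagonist was then added with 1 mM ATP and forskolin for 10 min. The reaction was stopped by 2 min boiling. cAMP was measured by [3H]cAMP competitive protein binding using beef adrenal binding protein, 150 min at 4 °C.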
# [3] = molecular target: Adenosine receptors; A1 & A3 (Homo sapiens) (UniProt P30542+P0DMS8); experiment: Selectivity ratio (hA1/hA3); type: protein assay
# Adenosine receptor A2b [4] = molecular target: T3, Adenosine receptor A2b (Homo sapiens, UniProt P29275); experiment: Displacement of [3H]DPCPX from human Adenosine A2B receptor expressed in HEK293 cells; range 213-296; type: cell-based
# T3 sequence (P29275 whole entry): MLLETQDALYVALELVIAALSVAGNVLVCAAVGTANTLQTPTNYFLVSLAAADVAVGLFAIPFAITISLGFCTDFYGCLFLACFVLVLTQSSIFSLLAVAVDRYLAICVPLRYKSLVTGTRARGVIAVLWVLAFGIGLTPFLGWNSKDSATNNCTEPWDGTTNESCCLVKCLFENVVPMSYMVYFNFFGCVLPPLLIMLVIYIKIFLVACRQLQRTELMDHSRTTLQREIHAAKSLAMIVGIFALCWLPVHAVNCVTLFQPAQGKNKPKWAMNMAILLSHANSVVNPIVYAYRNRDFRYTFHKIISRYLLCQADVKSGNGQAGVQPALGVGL
# In short: (§1)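 Competition binding on membranes of HEK-293 cells carrying recombinant human A2B receptor. Incubation 60 min at 25 °C in 50 mM Tris HCl pH 7.4 with 10 mM MgCl2, 1 mM EDTA, 0.1 mM benzamidine and 2 IU/mL adenosine deaminase. Radioligand 40 nM [3H]DPCPX, at least six to eight test concentrations. NECA defined nonspecific binding. Bound ligand separated on glass-fibre filters and counted; n = 3-6.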
# Adenosine receptor A1 [5] = molecular target: T4, Adenosine receptor A1 (Homo sapiens, UniProt P30542); experiment: Displacement of [3H]DPCPX from human Adenosine A1 receptor expressed in CHO cells; range 406-616; type: cell-based
# T4 sequence (P30542 whole entry): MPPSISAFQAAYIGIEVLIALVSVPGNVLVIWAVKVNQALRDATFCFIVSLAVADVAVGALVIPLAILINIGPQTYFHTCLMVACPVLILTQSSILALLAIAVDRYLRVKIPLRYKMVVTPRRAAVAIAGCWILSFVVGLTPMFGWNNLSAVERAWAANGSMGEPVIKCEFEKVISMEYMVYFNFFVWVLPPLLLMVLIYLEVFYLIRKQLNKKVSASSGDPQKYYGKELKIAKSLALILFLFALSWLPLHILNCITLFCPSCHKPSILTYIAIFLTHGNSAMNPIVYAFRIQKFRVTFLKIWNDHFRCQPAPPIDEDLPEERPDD
# Adenosine receptor A3 [6] = molecular target: T2, Adenosine receptor A3; experiment: Displacement of [3H]MRE3008-F20 from human Adenosine A3 receptor expressed in HEK cells; range 0.71-0.91; type: cell-based, HEK293
# [7] = molecular target: Adenosine receptors; A2b & A3 (Homo sapiens) (UniProt P29275+P0DMS8); experiment: Selectivity ratio (h2B/hA3); type: protein assay
# Adenosine receptor A2b [8] = molecular target: T3, Adenosine receptor A2b; experiment: Displacement of [3H]DPCPX from human Adenosine A2B receptor expressed in HEK293 cells; range 49-77; type: cell-based; in short: as §1
# Adenosine receptor A1 [9] = molecular target: T4, Adenosine receptor A1; experiment: Displacement of [3H]DPCPX from human Adenosine A1 receptor expressed in CHO cells; range 245-370; type: cell-based
# Adenosine receptor A3 [10] = molecular target: T2, Adenosine receptor A3; experiment: Displacement of [3H]MRE3008-F20 from human Adenosine A3 receptor expressed in HEK cells; range 0.61-0.83; type: cell-based, HEK293
# Adenosine receptor A2a [11] = molecular target: T1, Adenosine receptor A2a; experiment: Displacement of [3H]SCH-58261 from human Adenosine A2A receptor expressed in HEK293 cells; range 103-142; type: cell-based
# Adenosine receptor A1 [12] = molecular target: T4, Adenosine receptor A1; experiment: Displacement of [3H]DPCPX from human Adenosine A1 receptor expressed in CHO cells; range 724-889; type: cell-based
# In short: (§2)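 Human recombinant A1 receptor in CHO cell membranes, resuspended in 50 mM Tris HCl pH 7.4. Displacement run 120 min at 25 °C with 1 nM [3H]DPCPX, 50 µg protein per assay, and at least six to eight test concentrations. Nonspecific binding defined with CHA. Bound and free separated on glass-fiber filters; filter radioactivity counted. n = 3-6.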
# Adenosine receptor A2b [13] = molecular target: T3, Adenosine receptor A2b; experiment: Displacement of [3H]DPCPX from human Adenosine A2B receptor expressed in HEK293 cells; range 37-63; type: cell-based
# In short: (§3)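 HEK-293 membranes expressing the human receptor were incubated 60 min at 25 °C. Six to eight test concentrations were used. Nonspecific binding was set with NECA. n = 3-6.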
# Adenosine receptor A3 [14] = molecular target: T2, Adenosine receptor A3; experiment: biochemical
# Adenosine receptor A2a [15] = molecular target: T1, Adenosine receptor A2a; experiment: Displacement of [3H]SCH-58261 from human Adenosine A2A receptor expressed in HEK293 cells; range 511-648; type: cell-based
# Adenosine receptor A2a [16] = molecular target: T1, Adenosine receptor A2a; experiment: Displacement of [3H]SCH-58261 from human Adenosine A2A receptor expressed in HEK293 cells; range 240-388; type: cell-based
# Adenosine receptor A2b [17] = molecular target: T3, Adenosine receptor A2b; experiment: Displacement of [3H]DPCPX binding at human Adenosine A2B receptor expressed in HEK293 cells; type: cell-based
# In short: (§4)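 Membranes from HEK-293 cells with human recombinant A2B receptor. Incubation 60 min at 25 °C in 50 mM Tris HCl, 10 mM MgCl2, 1 mM EDTA, 0.1 mM benzamidine, pH 7.4, with 2 IU/mL adenosine deaminase and 40 nM [3H]DPCPX. At least six to eight test concentrations. Nonspecific binding defined with NECA. n = 3-6.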
# Adenosine receptor A3 [18] = molecular target: T2, Adenosine receptor A3; experiment: biochemical; remark: listed apart in the source
# Adenosine receptor A1 [19] = molecular target: T4, Adenosine receptor A1; experiment: Displacement of [3H]DPCPX from human Adenosine A1 receptor expressed in CHO cells; type: cell-based; in short: as §2
# Adenosine receptor A2b [20] = molecular target: T3, Adenosine receptor A2b; experiment: Displacement of [3H]DPCPX from human Adenosine A2B receptor expressed in HEK293 cells; range 178-310; type: cell-based; in short: as §3
# Adenosine receptor A2a [21] = molecular target: T1, Adenosine receptor A2a; experiment: Displacement of [3H]SCH-58261 from human Adenosine A2A receptor expressed in HEK293 cells; range 51-55; type: cell-based
# Adenosine receptor A1 [22] = molecular target: T4, Adenosine receptor A1; experiment: Displacement of [3H]DPCPX from human Adenosine A1 receptor expressed in CHO cells; range 346-586; type: cell-based; in short: as §2
# Adenosine receptor A3 [23] = molecular target: T2, Adenosine receptor A3; experiment: biochemical; remark: listed apart in the source
# Adenosine receptor A2b [24] = molecular target: T3, Adenosine receptor A2b; experiment: Displacement of [3H]DPCPX from human Adenosine A2B receptor expressed in HEK293 cells; range 211-287; type: cell-based; in short: as §4
# Adenosine receptor A2a [25] = molecular target: T1, Adenosine receptor A2a; experiment: Displacement of [3H]SCH-58261 from human Adenosine A2A receptor expressed in HEK293 cells; range 48-78; type: cell-based
# Adenosine receptor A3 [26] = molecular target: T2, Adenosine receptor A3; experiment: Displacement of [3H]MRE3008-F20 binding at human Adenosine A3 receptor expressed in HEK cells; range 0.77-0.97; type: cell-based, HEK293
# Adenosine receptor A1 [27] = molecular target: T4, Adenosine receptor A1; experiment: Displacement of [3H]DPCPX from human Adenosine A1 receptor expressed in CHO cells; range 509-712; type: cell-based; in short: as §2
# T1 sequence (P29274 whole entry): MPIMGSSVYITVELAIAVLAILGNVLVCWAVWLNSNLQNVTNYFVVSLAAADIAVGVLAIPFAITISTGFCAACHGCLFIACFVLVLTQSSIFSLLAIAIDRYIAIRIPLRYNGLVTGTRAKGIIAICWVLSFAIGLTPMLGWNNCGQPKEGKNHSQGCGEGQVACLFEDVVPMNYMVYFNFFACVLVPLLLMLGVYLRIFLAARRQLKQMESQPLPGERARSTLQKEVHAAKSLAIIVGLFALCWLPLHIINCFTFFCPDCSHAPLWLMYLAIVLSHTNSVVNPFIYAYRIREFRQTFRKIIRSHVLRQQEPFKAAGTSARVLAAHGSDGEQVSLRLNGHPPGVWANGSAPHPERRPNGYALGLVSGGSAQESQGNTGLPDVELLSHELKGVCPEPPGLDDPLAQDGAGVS
compound,measurement,setting,value
COc1cccc(NC(=O)Nc2nc3nn(C)cc3c3nc(-c4ccco4)nn23)c1,Ki,Adenosine receptor A2a [1],160 nM
same,IC50,Adenosine receptor A3 [2],7.8 nM
same,Ratio,[3],625
same,Ki,Adenosine receptor A2b [4],251 nM
same,Ki,Adenosine receptor A1 [5],500 nM
same,Ki,Adenosine receptor A3 [6],0.8 nM
same,Ratio,[7],313
CCCn1cc2c(nc(NC(=O)Nc3ccccc3Cl)n3nc(-c4ccco4)nc23)n1,Ki,Adenosine receptor A2b [8],61 nM
same,Ki,Adenosine receptor A1 [9],300 nM
same,Ratio,[3],423
same,Ki,Adenosine receptor A3 [10],0.71 nM
same,Ratio,[7],86
same,Ki,Adenosine receptor A2a [11],121 nM
CCn1cc2c(nc(NC(=O)Nc3ccc4c(c3)OCO4)n3nc(-c4ccco4)nc23)n1,Ratio,[3],2970
same,Ki,Adenosine receptor A1 [12],802 nM
same,Ki,Adenosine receptor A2b [13],48 nM
same,Ki,Adenosine receptor A3 [14],0.27 nM
same,Ki,Adenosine receptor A2a [15],576 nM
same,Ratio,[7],178
CCCn1cc2c(nc(NC(=O)Nc3ccc(S(=O)(=O)O)cc3)n3nc(-c4ccco4)nc23)n1,Ki,Adenosine receptor A2a [16],305 nM
same,Ki,Adenosine receptor A2b [17],> 10000 nM
same,Ratio,[3],> 333
same,Ratio,[7],> 333
same,Ki,Adenosine receptor A3 [18],30 nM
same,Ki,Adenosine receptor A1 [19],> 10000 nM
CCn1cc2c(nc(NC(=O)Nc3ccc(C(F)(F)F)cc3)n3nc(-c4ccco4)nc23)n1,Ratio,[3],464
same,Ki,Adenosine receptor A2b [20],235 nM
same,Ki,Adenosine receptor A2a [21],53 nM
same,Ki,Adenosine receptor A1 [22],450 nM
same,Ratio,[7],242
same,Ki,Adenosine receptor A3 [23],0.97 nM
CCn1cc2c(nc(NC(=O)Nc3ccc(F)cc3)n3nc(-c4ccco4)nc23)n1,Ki,Adenosine receptor A2b [24],246 nM
same,Ratio,[3],700
same,Ki,Adenosine receptor A2a [25],60 nM
same,Ki,Adenosine receptor A3 [26],0.86 nM
same,Ki,Adenosine receptor A1 [27],602 nM
same,Ratio,[7],286
